Tests used:
[1] = system: redox biosensor hGrx-roGFP2 in bloodstream T. b. brucei; assay: Intracellular redox changes in T. brucei redox reporter cell line; assay type: cell-based, Trypanosoma brucei brucei; conditions: for oxidation of the biosensor: 4 h, 0.54 μM 13, 1.49 μM 15, 78 nM suramin, 25 μM menadione
Method in brief: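 The strain 427 line 449 bloodstream reporter line expresses hGrx-roGFP2, induced with 1 μg/mL oxytetracycline for 24 h. Parasites at 2 × 10^6/mL were treated for 4 h at 37 °C with test compound, 25 μM menadione, 78 nM suramin or 1% DMSO. A parallel sample then received 1 mM DTT for 15 min. Cells were stained with PI (2 μg/mL) and GFP (530/40 nm) was read on PI-negative cells by flow cytometry. Values are % biosensor reduction versus DMSO without DTT; triplicates, SD.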

[2] = system: murine macrophages (cell line J774); assay: Viability assay of murine macrophages; assay type: cell-based; conditions: murine macrophages vs T. b. brucei
Method in brief: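 J774 murine macrophages were grown in DMEM with 10% FBS, penicillin and streptomycin at 37 °C in 5% CO2. Cells were exposed to 7 concentrations of test compound, each in triplicate, for 24 h, and viability was measured with WST-1 reagent as % of DMSO-treated control. EC50 was derived by fitting a sigmoidal Hill equation; SD.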

Bloodstream T. b. brucei [3] = assay: Inhibition of glucose uptake; assay type: cell-based, Trypanosoma brucei brucei; conditions: 30 min
[4] = system: Bloodstream T. b. brucei (strain 427) cell line 449; assay: Viability assay of bloodstream trypanosomes; assay type: cell-based; conditions: Trypanosoma brucei, 24 h
Method in brief: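 Bloodstream parasites at 5 × 10^5 cells/mL in HMI-9 with 10% FBS received test compound (5 μM final; nifurtimox 15 μM) or 1% DMSO, in triplicate, for 24 h at 37 °C and 5% CO2. Cells were diluted into PBS with 1% glucose, stained with propidium iodide (2 μg/mL) and counted by flow cytometry. Viability is the % of the DMSO-control cell count. EC50 came from 7-point curves (triplicates) fitted to a sigmoidal Hill equation; SD.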

Bloodstream T. b. brucei [5] = assay: Glucose consumption; assay type: cell-based, Trypanosoma brucei brucei; conditions: compound at its EC50, 4 h
Method in brief: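 Bloodstream T. b. brucei were seeded at 5.3–5.8 × 10^6 parasites/mL in HMI-9 with 10% FBS (37 °C, 5% CO2). They were exposed for 4 h to test compound at a fixed concentration, or to suramin 78 nM, ebselen 5 μM, tri-thiazol 0.31 μM or 1% DMSO vehicle. Viable cells were counted in a Neubauer chamber, cells were spun down at 2000 g for 10 min, and supernatant glucose was measured on an analyzer. Consumption is given as g/L per million cells per hour; triplicates, SD.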

Structure (SMILES): CC1=CC(=O)c2ccccc2C1=O [menadione]
- oxidation of the biosensor [1]: 60%
- reversal of biosensor oxidation by DTT ([1]; after 4 h treatment, 15 min with 1 mM DTT): fully reversible

Structure (SMILES): CC1CS(=O)(=O)CCN1/N=C/c1ccc([N+](=O)[O-])o1 (centres unmarked) [NFX, nifurtimox]
- selectivity index (SI) [2]: ~10
- glucose uptake compared to vehicle treated cells (Bloodstream T. b. brucei [3]; 5X EC50 (13 2.7 μM, 15 7.45 μM, nifurtimox 50 μM)): A similar outcome
- EC50 ([4]; read-out: EC50 against T. b. brucei): ~10 µM
- viability at 15 µM ([4]; read-out: Parasite survival): 28.2 ± 5.5%

Structure (SMILES): Cc1ccc(C(=O)Nc2ccc(S(=O)(=O)O)c3cc(S(=O)(=O)O)cc(S(=O)(=O)O)c23)cc1NC(=O)c1cccc(NC(=O)Nc2cccc(C(=O)Nc3cc(C(=O)Nc4ccc(S(=O)(=O)O)c5cc(S(=O)(=O)O)cc(S(=O)(=O)O)c45)ccc3C)c2)c1 [suramin]
- oxidation of the biosensor [1]: did not induce redox changes
- capacity to metabolize glucose compared to the control condition (Bloodstream T. b. brucei [5]; vs DMSO): < 30%

Structure (SMILES): O=c1c2ccccc2[se]n1-c1ccccc1 [ebselen]
- reduction of glucose consumption vs vehicle (Bloodstream T. b. brucei [5]): 44%
- anti-proliferative activity with respect to the DMSO control (Bloodstream T. b. brucei [5]; not statistically significant): some anti-proliferative activity

Structure (SMILES): O=C(CCc1ccc(O)cc1)c1c(O)cc(O)cc1O [phloretin]
- reduction of glucose uptake (Bloodstream T. b. brucei [3]; 500 μM): 63%
